Consider one compound from ChEMBL document CHEMBL2331224 (J Med Chem, 2013).

In series [1] the test system is Mus musculus. Description: Toxicity against KKAy mouse assessed as plasma ALT level at 10 mg/kg/day, po for 14 days (reference value: 17.6 +/- 0.9 IU). Format: organism-based. Also noted: route oral. The note with it: in vivo, 336 h.
Series [2] concerns Mus musculus. The series is described as follows: Toxicity against KKAy mouse assessed as plasma ALP level at 10 mg/kg/day, po for 14 days (reference value: 358.2 +/- 43.1 IU). Also on record: route oral. It is filed as organism-based. The settings on record: in vivo, 336 h.
Series [3] concerns Plasma. Description: Plasma concentration in ICR mouse at 30 mg/kg, po by HPLC analysis. It is filed as ADME, organism-based. Also on record: dose 30 mg/kg, route oral. The settings on record: read-out: Cp, in vivo. Put shortly: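 Six-week-old male ICR mice (n = 6−9) got a single oral 30 mg/kg dose in 1% ethanol/0.5% CMC in water, 10 mL/kg. Plasma was extracted with ethyl acetate and reconstituted in methanol. Reversed-phase HPLC (ODS-3, 40 °C, methanol:33.3 mM ammonium acetate pH 5.0 85:15, UV 280 nm), quantified against an authentic-compound calibration plot.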

Series [4] deals with Mus musculus. The series is described as follows: Toxicity against KKAy mouse assessed as creatinine level at 10 mg/kg/day, po for 14 days (reference value: 0.2 mg/dl). The note with it: in vivo, 336 h. Format: organism-based. Also on record: route oral.
The test system of series [5] is Mus musculus. Description: Antidiabetic activity in KKAy mouse assessed as reduction in water intake on day 3 to 12 at 10 mg/kg/day, po for 14 days relative to control. It is filed as functional, organism-based. Put shortly:
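Male KK-A^y mice, housed singly after 6 weeks' acclimation and grouped by blood glucose. Oral 10 mg/kg/day or vehicle (1% ethanol/0.5% CMC in water, 10 mL/kg) for 14 days. Body weight, food and water intake were followed. Fed blood glucose was taken from the tail vein by the glucose oxidase method. n = 4−5, ANOVA.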

Series [6] concerns Mus musculus. Description: Toxicity against KKAy mouse assessed as blood urea nitrogen level at 10 mg/kg/day, po for 14 days (reference value: 21.9 +/- 1.1 mg/dL). It is filed as organism-based. The settings on record: in vivo, 336 h. Also on record: route oral.
For series [7], the target named is T1, Retinoic acid receptor RXR-alpha (Homo sapiens) (UniProt P19793).
T1 sequence (whole entry): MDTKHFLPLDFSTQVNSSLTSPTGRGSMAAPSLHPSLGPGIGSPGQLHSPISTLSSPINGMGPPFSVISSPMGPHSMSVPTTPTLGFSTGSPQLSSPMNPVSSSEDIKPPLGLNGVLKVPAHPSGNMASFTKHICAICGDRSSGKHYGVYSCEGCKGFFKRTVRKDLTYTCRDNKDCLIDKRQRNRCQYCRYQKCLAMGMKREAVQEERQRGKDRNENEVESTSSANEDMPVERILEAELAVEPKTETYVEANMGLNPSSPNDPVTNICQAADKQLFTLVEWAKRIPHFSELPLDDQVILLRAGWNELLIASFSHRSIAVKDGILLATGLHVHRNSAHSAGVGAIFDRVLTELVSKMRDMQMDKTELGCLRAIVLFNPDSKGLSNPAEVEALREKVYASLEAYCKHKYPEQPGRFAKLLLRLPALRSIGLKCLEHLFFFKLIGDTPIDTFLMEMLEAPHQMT
The series is described as follows: Partial agonist activity at RXRalpha (unknown origin) expressed in COS1 cells after 18 hrs by luciferase reporter gene assay relative to bexarotene. Format: cell-based. The settings on record: COS-1. The method, boiled down:
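COS-1 cells in DMEM with 10% FBS at 37 °C, 5% CO2, transfected with RXRα, an RXR-response-element luciferase reporter and a SEAP background vector. Cells were seeded at about 2.0 × 10⁴ per well with compound (DMSO below 1%) for 18 h. Luciferase was normalized to SEAP and expressed relative to 1 μM reference RXR full agonist as 100%. EC50 came from full dose-response curves. Triplicates, at least three experiments.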

In series [8] the test system is Mus musculus. The series is described as follows: Toxicity in ICR mouse assessed as weight gain at 30 mg/kg/day, po for 7 days relative to control. It is filed as organism-based. Also on record: route oral. The settings on record: in vivo, 168 h. The method, boiled down:
(§1)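 Male ICR mice, 6−7 weeks old, four per cage, grouped by body weight. Oral 30 mg/kg or vehicle (1% ethanol/0.5% CMC in water, 10 mL/kg) once daily for 7 days, body weight recorded daily. After overnight fasting, mice were weighed under ether, and liver was removed and weighed. Serum was analysed on a dry-chemistry analyser for TG, TCHO, ALP, CRE, BUN and other markers. n = 7−23, ANOVA.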

Series [9] concerns the target T2, Retinoic acid receptor RXR-gamma (Homo sapiens) (UniProt P48443).
T2 sequence (whole entry): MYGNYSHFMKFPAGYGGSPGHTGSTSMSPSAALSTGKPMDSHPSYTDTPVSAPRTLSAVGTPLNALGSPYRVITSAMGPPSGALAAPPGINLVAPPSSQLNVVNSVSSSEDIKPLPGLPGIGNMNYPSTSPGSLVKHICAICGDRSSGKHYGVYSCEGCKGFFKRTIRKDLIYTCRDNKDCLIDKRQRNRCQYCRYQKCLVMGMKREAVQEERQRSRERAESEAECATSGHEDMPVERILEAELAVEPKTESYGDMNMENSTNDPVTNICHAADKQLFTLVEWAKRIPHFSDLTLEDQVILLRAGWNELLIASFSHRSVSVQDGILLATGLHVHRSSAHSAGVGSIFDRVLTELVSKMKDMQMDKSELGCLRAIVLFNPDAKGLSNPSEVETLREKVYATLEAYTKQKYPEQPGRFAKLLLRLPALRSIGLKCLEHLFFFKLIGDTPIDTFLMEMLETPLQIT
The series is described as follows: Partial agonist activity at RXRgamma (unknown origin) by luciferase reporter gene assay relative to LGD1069. In general terms: In a reporter assay the amount or activity of a reporter protein is the signal.

Series [10] relates to Mus musculus. Description: Toxicity against KKAy mouse assessed as plasma AST level at 10 mg/kg/day, po for 14 days (reference value: 49.6 +/- 2.3 IU). It is filed as organism-based. Also noted: route oral. The note with it: in vivo, 336 h.
The subject of series [11] is Mus musculus. The series is described as follows: Toxicity in ICR mouse assessed as increase in blood triglyceride level at 30 mg/kg/day, po for 7 days. Format: organism-based. The note with it: in vivo, 168 h. Also on record: route oral. Put shortly:
as §1

The test system of series [12] is Mus musculus. Description: Antidiabetic activity in KKAy mouse at 10 mg/kg/day, po for 14 days measured on day 15 by oral glucose tolerance test relative to control. Format: functional, organism-based. The method, boiled down: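 On day 15, KK-A^y mice dosed orally at 10 mg/kg/day for 14 days were fasted 17 h and given oral glucose at 1 g/kg. Blood glucose was read by glucose oxidase at 0, 15, 30, 45, 60, 90 and 120 min. n = 4−5.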

The test system of series [13] is Rattus norvegicus. Description: Hepatotoxicity in Sprague-Dawley rat at 30 mg/kg/day, po for 28 days. Also on record: route oral. It is filed as toxicity, organism-based. The settings on record: in vivo, 672 h. The method, boiled down: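 Male and female SD rats, four weeks old on arrival, two per cage. Oral 30 mg/kg/day or vehicle (1% ethanol/0.5% CMC in water, 5 mL/kg) for 28 days, body weight recorded daily. After overnight fasting and isoflurane anaesthesia, liver, brain, kidney, spleen and testis were weighed, and serum was collected (2000g, 10 min, 4 °C) for blood chemistry.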

The structures appear in SMILES notation. Activity calls are given as the source filed them. The calls are words filed in the database; no cut-off is given here.

Consider `Cc1cc2c(cc1-n1c(C(F)(F)F)nc3cc(C(=O)O)ccc31)C(C)(C)CCC2(C)C`, for which the Activity in series [1] is 17.3 IU; in [2], 554 IU; in [4] it was 0.2 mg/dL; in [6], 22.5 mg/dL; in [8], “Non-toxic”; in series [10], 42.3 IU. In addition, the Activity entry in [11] was “Non-toxic”; in [13], “Toxic”. The concentration in series [3] was over 6 µM. The result in series [5] and in series [9] was Active. Besides, in series [7], the maximum response (Emax) (as a rule, the maximal effect, on the per cent scale that the assay sets) turned out to be 67%. Besides, the outcome in [12] was inactive.
